In ChEMBL document CHEMBL3351240, “Antinociceptive properties of physalins from Physalis angulata” (J Nat Prod, 2014):
Active and inactive are the calls of the source.

Experiments:
Mus musculus [1] = assay: Antinociceptive activity in Swiss Webster mouse assessed as inhibition of acetic acid-induced abdominal constrictions at 25 mg/kg, ip dosed 40 mins before acetic acid injection; assay type: functional, organism-based; design: dose 25 mg/kg; settings: Abdomen
Outline: (§1)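 Male Swiss Webster mice dosed ip (5% DMSO in saline vehicle) 40 min before ip acetic acid 0.8% v/v, 10 mL/kg; writhes (abdominal contraction with hind-limb stretching) counted over 0−30 min; mean writhing score, n = 10 per group; ANOVA with Tukey.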

Mus musculus [2] = assay: Antinociceptive activity in Swiss Webster mouse assessed as inhibition of formalin-induced late phase pain response at 50 to 100 mg/kg, ip dosed 40 mins before formalin injection; assay type: functional, organism-based
Outline: (§2)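 Mice acclimated 30 min in chamber, dosed ip 40 min before sc injection of 20 μL 2.5% formalin into dorsal hind paw; licking time of injected paw scored 0−10 min (early phase) and 10−30 min (late phase); n = 7−10; ANOVA with Tukey.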

Mus musculus [3] = assay: Antinociceptive activity in Swiss Webster mouse assessed as inhibition of formalin-induced early phase pain response at 50 to 100 mg/kg, ip dosed 40 mins before formalin injection; assay type: functional, organism-based; outline: as §2
Mus musculus [4] = assay: CNS toxicity in Swiss Webster mouse assessed as effect on motor performance at 100 mg/kg, ip after 40 mins by rotarod test; assay type: organism-based; design: dose 100 mg/kg, route intraperitoneal; settings: in vivo
Outline: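 Rota-rod test: 3 cm bar at 8 rpm; mice pre-selected 24 h earlier by remaining on bar for two consecutive 120 s periods; placed on rod 40 min after ip dosing; time on bar recorded up to 120 s; n = 6; one-way ANOVA with Tukey.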

Mus musculus [5] = assay: CNS toxicity in Swiss Webster mouse assessed as effect on motor performance at 100 mg/kg, ip after 40 mins by open field test; assay type: organism-based; design: dose 100 mg/kg, route intraperitoneal; settings: in vivo
Outline: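 Open-field test 40 min after ip dosing: mice placed singly in 40 × 60 × 50 cm box with 12 floor squares; squares crossed with all four paws counted over 3 min; n = 6; one-way ANOVA with Tukey.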

Mus musculus [6] = assay: Antiinflammatory activity in Swiss Webster mouse assessed as reduction in hyperalgesia at 100 mg/kg, ip dosed 40 mins before CFA injection and measured 2 hrs post CFA stimulus; assay type: functional, organism-based; design: dose 100 mg/kg
Outline: (§3)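 Male Swiss Webster mice (22−28 g) given drug ip in 5% DMSO/saline (dexamethasone in 10% ethanol/saline) 40 min before 20 μL CFA (1 mg/mL heat-killed M. tuberculosis in paraffin oil/mannide monooleate) sc into right hind paw plantar region. Mechanical threshold by von Frey filaments, up−down method, at 2, 4 and 6 h; n = 6; two-way ANOVA with Bonferroni.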

Mus musculus [7] = assay: Antiinflammatory activity in Swiss Webster mouse assessed as reduction in hyperalgesia at 100 mg/kg, ip dosed 40 mins before CFA injection and measured 4 to 6 hrs post CFA stimulus; assay type: functional, organism-based; design: dose 100 mg/kg; outline: as §3
Mus musculus [8] = assay: Antiinflammatory activity in Swiss Webster mouse assessed as reduction in paw edema at 50 to 100 mg/kg, ip dosed 40 mins before CFA injection and measured 2 to 4 hrs post CFA stimulus; assay type: functional, organism-based
Outline: (§4)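 Male Swiss Webster mice, ip pretreatment in 5% DMSO/saline 40 min before intraplantar CFA (20 μL, 1 mg/mL heat-killed M. tuberculosis). Paw volume measured by plethysmometer before and 2, 4, 6 h after CFA; edema expressed as percent increase in paw volume; n = 6 mice/group; two-way ANOVA with Bonferroni.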

Mus musculus [9] = assay: Reduction in TNFalpha level in Swiss Webster mouse 100 mg/kg, ip dosed 40 mins before CFA injection and measured 3 hrs post CFA stimulus by ELISA method; assay type: functional, organism-based; design: dose 100 mg/kg; settings: at 100 mg/kg
Outline: (§5)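 Mice dosed ip 40 min before intraplantar CFA; paw skin removed under terminal halothane anesthesia; proteins extracted at 100 mg tissue/mL PBS with 0.4 M NaCl, 0.05% Tween 20 and protease inhibitors; centrifuged 3000g for 10 min; supernatant IL-1β or TNF-α measured by ELISA as pg/mL; n = 6.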

Mus musculus [10] = assay: Reduction in IL1-beta level in Swiss Webster mouse 100 mg/kg, ip dosed 40 mins before CFA injection and measured 3 hrs post CFA stimulus by ELISA method; assay type: functional, organism-based; design: dose 100 mg/kg; settings: at 100 mg/kg; outline: as §5
Mus musculus [11] = assay: Antinociceptive activity in Swiss Webster mouse assessed as increase in reaction time at 100 mg/kg, ip measured after 3 hrs by tail flick test; assay type: functional, organism-based; design: dose 100 mg/kg
Outline: (§6)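 Mice habituated to restraint cylinder 20 min/day for 5 days; distal 2 cm of tail immersed in 48 ± 0.5 °C water; tail withdrawal latency measured before and after ip dosing (5% DMSO/saline vehicle); 10 s cutoff; n = 6; two-way ANOVA with Bonferroni.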

Mus musculus [12] = assay: Antinociceptive activity in Swiss Webster mouse assessed as increase in latency time at 100 mg/kg, ip measured after 0.5 to 2 hrs by hot plate test; assay type: functional, organism-based; design: dose 100 mg/kg
Outline: (§7)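 Hot plate held at 55 ± 1 °C; male Swiss Webster mice; reaction time to hind paw licking or jumping recorded before and after ip dosing (vehicle 5% DMSO in saline); data as difference from baseline; 10 s cutoff; n = 6; two-way ANOVA with Bonferroni.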

Mus musculus [13] = assay: Antinociceptive activity in Swiss Webster mouse assessed as inhibition of acetic acid-induced abdominal constrictions at 10 mg/kg, ip dosed 40 mins before acetic acid injection; assay type: functional, organism-based; design: dose 10 mg/kg; settings: Abdomen
Outline: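 Male Swiss Webster mice dosed ip 40 min before ip acetic acid 0.8% v/v (10 mL/kg). Writhes (abdominal contraction with hind limb stretching) counted 0–30 min after injection in a glass cylinder. Mean writhing scores ± SEM, n = 10 per group; ANOVA with Tukey.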

Mus musculus [14] = assay: Antinociceptive activity in Swiss Webster mouse assessed as inhibition of formalin-induced late phase pain response at 10 mg/kg, ip dosed 40 mins before formalin injection; assay type: functional, organism-based; design: dose 10 mg/kg
Outline: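 Mice acclimated 30 min, dosed ip 40 min before 20 μL 2.5% formalin sc into dorsal hind paw. Licking time of injected paw scored 10–30 min (late phase), mirror-aided observation. Mean ± SEM, n = 7−10; ANOVA with Tukey.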

Mus musculus [15] = assay: Antinociceptive activity in Swiss Webster mouse assessed as inhibition of acetic acid-induced abdominal constrictions at 25 to 100 mg/kg, ip dosed 40 mins before acetic acid injection; assay type: functional, organism-based; settings: Abdomen; outline: as §1
Mus musculus [16] = assay: Antinociceptive activity in Swiss Webster mouse assessed as inhibition of formalin-induced late phase pain response at 25 to 100 mg/kg, ip dosed 40 mins before formalin injection; assay type: functional, organism-based; outline: as §2
Mus musculus [17] = assay: Antiinflammatory activity in Swiss Webster mouse assessed as reduction in hyperalgesia at 100 mg/kg, ip dosed 40 mins before CFA injection and measured 2 to 6 hrs post CFA stimulus; assay type: functional, organism-based; design: dose 100 mg/kg; outline: as §3
Mus musculus [18] = assay: Antiinflammatory activity in Swiss Webster mouse assessed as reduction in paw edema at 100 mg/kg, ip dosed 40 mins before CFA injection and measured 2 hrs post CFA stimulus; assay type: functional, organism-based; design: dose 100 mg/kg; outline: as §4
Mus musculus [19] = assay: Antinociceptive activity in Swiss Webster mouse assessed as increase in latency time at 5 mg/kg, ip measured after 1 hr by hot plate test; assay type: functional, organism-based; design: dose 5 mg/kg; outline: as §7
Mus musculus [20] = assay: Antinociceptive activity in Swiss Webster mouse assessed as inhibition of formalin-induced late phase pain response at 5 mg/kg, ip dosed 40 mins before formalin injection; assay type: functional, organism-based; design: dose 5 mg/kg; outline: as §2
Mus musculus [21] = assay: Antinociceptive activity in Swiss Webster mouse assessed as inhibition of formalin-induced early phase pain response at 5 mg/kg, ip dosed 40 mins before formalin injection; assay type: functional, organism-based; design: dose 5 mg/kg; outline: as §2
Mus musculus [22] = assay: Antinociceptive activity in Swiss Webster mouse assessed as increase in reaction time at 5 mg/kg, ip measured after 3 hrs by tail flick test; assay type: functional, organism-based; design: dose 5 mg/kg; outline: as §6

C[C@@]12C[C@H]3OC(=O)[C@@H]1CO[C@]14O[C@]5([C@H]2C1=O)[C@@](O)(CC[C@H]1[C@H]4C[C@H]2O[C@]24CC=CC(=O)[C@]14C)C(=O)O[C@@]35C [PHYSALIN F]
inhibition (Mus musculus [1]): Active | inhibition (Mus musculus [2]): Active | inhibition (Mus musculus [3]): Active | Activity (Mus musculus [4]): Non-toxic | Activity (Mus musculus [5]): Non-toxic | inhibition (Mus musculus [6]): Active | inhibition (Mus musculus [7]): inactive | inhibition (Mus musculus [8]): Active | inhibition (Mus musculus [9]): Active | inhibition (Mus musculus [10]): inactive | Activity (Mus musculus [11]): Active | Activity (Mus musculus [12]): Active

COc1ccc2c(c1)c(CC(=O)O)c(C)n2C(=O)c1ccc(Cl)cc1
inhibition (Mus musculus [13]): Active | inhibition (Mus musculus [14]): Active

C[C@]12C(=O)C=CCC1=CC[C@@H]1[C@@H]2CC[C@]2(O)C(=O)O[C@@]3(C)[C@H]4C[C@]5(C)[C@@H](CO[C@@]16O[C@@]32[C@H]5C6=O)C(=O)O4 [PHYSALIN B]
inhibition (Mus musculus [15]): Dose-dependent effect | inhibition (Mus musculus [16]): Active | Activity (Mus musculus [4]): Non-toxic | Activity (Mus musculus [5]): Non-toxic | inhibition (Mus musculus [17]): inactive | inhibition (Mus musculus [18]): Active | Activity (Mus musculus [11]): Active

CN1CC[C@]23c4c5ccc(O)c4O[C@H]2[C@@H](O)C=C[C@H]3[C@H]1C5
Activity (Mus musculus [19]): Active | inhibition (Mus musculus [20]): Active | inhibition (Mus musculus [21]): Active | Activity (Mus musculus [22]): Active
